# Calls of active or inactive are those of the source. No cut-off for these calls is given here.
# How the values were obtained:
# [1] = Dissociation constant, pKa of the compound; assay type: physicochemical
# Staphylococcus aureus [2] = assay: Antibacterial activity against Staphylococcus aureus NCTC 8325 carrying shuttle vector pMC-SK after 16 to 20 hrs by broth microdilution method; assay type: functional
# How it was run: (§1)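 Broth microdilution in cation-adjusted Mueller Hinton broth. Compounds were serially diluted twofold in DMSO at 50-fold final strength (2% DMSO final). The inoculum was 1 × 10^4 cells per well. Plates were incubated at 37 °C for 16–20 h, and growth was read as absorbance at 600 nm.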
# Staphylococcus aureus [3] = assay: Antibacterial activity against Staphylococcus aureus NCTC 8325 carrying shuttle vector pMC-SK with mepR gene after 16 to 20 hrs by broth microdilution method; assay type: functional; how it was run: as §1
# Staphylococcus aureus [4] = assay: Antibacterial activity against MBX-1090-resistant Staphylococcus aureus isolate d20A1 carrying shuttle vector pMC-SK after 16 to 20 hrs by broth microdilution method; assay type: functional; how it was run: as §1
# Staphylococcus aureus [5] = assay: Antibacterial activity against MBX-1090-resistant Staphylococcus aureus isolate d20A1 carrying shuttle vector pMC-SK with mepR gene after 16 to 20 hrs by broth microdilution method; assay type: functional; how it was run: as §1
# Staphylococcus aureus [6] = assay: Antibacterial activity against Staphylococcus aureus NCTC 8325 after 16 to 20 hrs by broth microdilution method; assay type: functional; how it was run: as §1
# Staphylococcus aureus [7] = assay: Antibacterial activity against Staphylococcus aureus NCTC 8325 after 16 to 20 hrs by broth microdilution method in presence of efflux pump inhibitor reserpine; assay type: functional
# How it was run: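 Broth microdilution in cation-adjusted MHB with reserpine at 20 µg/ml final in the medium as efflux inhibitor. Twofold DMSO dilutions were made (2% DMSO final) with 1 × 10^4 cells per well. Incubation was 37 °C for 16–20 h, with growth read at 600 nm.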
# Staphylococcus aureus [8] = assay: Antibacterial activity against Staphylococcus aureus NCTC 8325 harboring genetic deletion of mepR gene after 16 to 20 hrs by broth microdilution method; assay type: functional; how it was run: as §1
# Staphylococcus aureus [9] = assay: Antibacterial activity against Staphylococcus aureus NCTC 8325 harboring genetic deletion of mepRA gene after 16 to 20 hrs by broth microdilution method; assay type: functional; how it was run: as §1
# Staphylococcus aureus [10] = assay: Antibacterial activity against Staphylococcus aureus NCTC 8325 carrying expression vector pG154 after 16 to 20 hrs by broth microdilution method; assay type: functional; how it was run: as §1
# Staphylococcus aureus [11] = assay: Antibacterial activity against Staphylococcus aureus NCTC 8325 carrying expression vector pG154 after 16 to 20 hrs by broth microdilution method in presence of anhydrous tetracycline; assay type: functional
# How it was run: (§2)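 Broth microdilution in cation-adjusted MHB containing anhydrous tetracycline at 100 ng/ml final to induce the pG154 expression vector. Twofold DMSO compound dilutions were used (2% DMSO final) with 1 × 10^4 cells per well. Incubation was 37 °C for 16–20 h, and absorbance was read at 600 nm.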
# Staphylococcus aureus [12] = assay: Antibacterial activity against Staphylococcus aureus NCTC 8325 carrying expression vector pG154 with mepA gene after 16 to 20 hrs by broth microdilution method; assay type: functional; how it was run: as §1
# Staphylococcus aureus [13] = assay: Antibacterial activity against Staphylococcus aureus NCTC 8325 carrying expression vector pG154 with mepA gene after 16 to 20 hrs by broth microdilution method in presence of anhydrous tetracycline; assay type: functional; how it was run: as §2
# Staphylococcus aureus [14] = assay: Antibacterial activity against Staphylococcus aureus NCTC 8325 harboring genetic deletion of mepRA gene and carrying expression vector pG154 after 16 to 20 hrs by broth microdilution method; assay type: functional; how it was run: as §1
# Staphylococcus aureus [15] = assay: Antibacterial activity against Staphylococcus aureus NCTC 8325 harboring genetic deletion of mepRA gene and carrying expression vector pG154 after 16 to 20 hrs by broth microdilution method in presence of anhydrous tetracycline; assay type: functional; how it was run: as §2
# Staphylococcus aureus [16] = assay: Antibacterial activity against Staphylococcus aureus NCTC 8325 harboring genetic deletion of mepRA gene and carrying expression vector pG154 with mepA gene after 16 to 20 hrs by broth microdilution method; assay type: functional; how it was run: as §1
# Staphylococcus aureus [17] = assay: Antibacterial activity against Staphylococcus aureus NCTC 8325 harboring genetic deletion of mepRA gene and carrying expression vector pG154 with mepA gene after 16 to 20 hrs by broth microdilution method in presence of anhydrous tetracycline; assay type: functional; how it was run: as §2
# [18] = Selectivity ratio of MIC for MBX-1090-resistant Staphylococcus aureus isolate d20A1 to MIC for Staphylococcus aureus NCTC 8325; assay type: functional
# How it was run: (§3)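 Ratio of resistant-mutant MIC to NCTC 8325 MIC. Both MICs came from broth microdilution in cation-adjusted MHB with 2% DMSO final and 1 × 10^4 cells per well, incubated at 37 °C for 16–20 h and read at 600 nm.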
# [19] = Selectivity ratio of MIC for MBX-1090-resistant Staphylococcus aureus isolate d20B1 to MIC for Staphylococcus aureus NCTC 8325; assay type: functional; how it was run: as §3
# [20] = Selectivity ratio of MIC for MBX-1090-resistant Staphylococcus aureus isolate d20C1 to MIC for Staphylococcus aureus NCTC 8325; assay type: functional; how it was run: as §3
# Staphylococcus aureus [21] = assay: Induction of mepA gene expression in Staphylococcus aureus NCTC 8325 at 0.8 ug/ml by RT-PCR analysis; assay type: functional, organism-based
# How it was run: (§4)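 NCTC 8325 diluted 1/200 in TSB and grown at 37 °C (250 rpm) to OD600 0.3. 5 ml aliquots exposed 3 h to compound or DMSO (2% final), triplicate cultures pooled. RNA was DNase-treated and 1 µg primed with random hexamers for cDNA, with a no-RT control. mepA signal normalized to rho, untreated set to 1. Mean of three experiments ± SD.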
# Staphylococcus aureus [22] = assay: Induction of mepR gene expression in Staphylococcus aureus NCTC 8325 at 0.8 ug/ml by RT-PCR analysis; assay type: functional, organism-based
# Staphylococcus aureus [23] = assay: Upregulation of mepR gene expression in MBX-1090-resistant Staphylococcus aureus isolate d20A1 at 0.8 ug/ml by RT-PCR analysis relative to wild type; assay type: functional
# Staphylococcus aureus [24] = assay: Upregulation of mepA gene expression in MBX-1090-resistant Staphylococcus aureus isolate d20A1 at 0.8 ug/ml by RT-PCR analysis relative to wild type; assay type: functional
# Staphylococcus aureus [25] = assay: Upregulation of mepB gene expression in MBX-1090-resistant Staphylococcus aureus isolate d20A1 at 0.8 ug/ml by RT-PCR analysis relative to wild type; assay type: functional
# Staphylococcus aureus [26] = assay: Upregulation of conventional hypothetical protein mRNA expression in MBX-1090-resistant Staphylococcus aureus isolate d20A1 at 0.8 ug/ml by RT-PCR analysis relative to wild type; assay type: functional
# Staphylococcus aureus [27] = assay: Downregulation of protein A gene expression in MBX-1090-resistant Staphylococcus aureus isolate d20A1 at 0.8 ug/ml by RT-PCR analysis relative to wild type; assay type: functional
# Staphylococcus aureus [28] = assay: Downregulation of ribH gene expression in MBX-1090-resistant Staphylococcus aureus isolate d20A1 at 0.8 ug/ml by RT-PCR analysis relative to wild type; assay type: functional
# Staphylococcus aureus [29] = assay: Downregulation of ribA gene expression in MBX-1090-resistant Staphylococcus aureus isolate d20A1 at 0.8 ug/ml by RT-PCR analysis relative to wild type; assay type: functional
# Staphylococcus aureus [30] = assay: Downregulation of ribE gene expression in MBX-1090-resistant Staphylococcus aureus isolate d20A1 at 0.8 ug/ml by RT-PCR analysis relative to wild type; assay type: functional
# Staphylococcus aureus [31] = assay: Downregulation of ribD gene expression in MBX-1090-resistant Staphylococcus aureus isolate d20A1 at 0.8 ug/ml by RT-PCR analysis relative to wild type; assay type: functional
# Staphylococcus aureus [32] = assay: microbe, parasite or virus in culture; settings: isolate d20A1
# Staphylococcus aureus [33] = assay: Selectivity ratio of MIC for Staphylococcus aureus NCTC 8325 harboring genetic deletion of mepRA gene and carrying expression vector pG154 with mepA gene in presence of anhydrous tetracycline to MIC for Staphylococcus aureus NCTC 8325 harboring genetic deletion of mepRA gene and carrying expression vector pG154 with mepA gene; assay type: functional
# How it was run: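 Ratio of the MIC with anhydrous tetracycline (100 ng/ml final, induces pG154-mepA) to the MIC without it. Both came from broth microdilution in cation-adjusted MHB with 2% DMSO and 1 × 10^4 cells per well, incubated at 37 °C for 16–20 h and read at 600 nm.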
# Staphylococcus aureus [34] = assay: Induction of mepA gene expression in Staphylococcus aureus NCTC 8325 at 0.5 ug/ml by RT-PCR analysis; assay type: functional, organism-based; how it was run: as §4
# Staphylococcus aureus [35] = assay: Induction of mepR gene expression in Staphylococcus aureus NCTC 8325 at 0.5 ug/ml by RT-PCR analysis; assay type: functional, organism-based
# Staphylococcus aureus [36] = assay: Upregulation of mepA gene expression in MBX-1090-resistant Staphylococcus aureus isolate d20A1 at 50 ug/ml by RT-PCR analysis relative to wild type; assay type: functional
# Staphylococcus aureus [37] = assay: Upregulation of mepB gene expression in MBX-1090-resistant Staphylococcus aureus isolate d20A1 at 50 ug/ml by RT-PCR analysis relative to wild type; assay type: functional
# Staphylococcus aureus [38] = assay: Upregulation of conventional hypothetical protein mRNA expression in MBX-1090-resistant Staphylococcus aureus isolate d20A1 at 50 ug/ml by RT-PCR analysis relative to wild type; assay type: functional
# Staphylococcus aureus [39] = assay: Modulation of protein A gene expression in MBX-1090-resistant Staphylococcus aureus isolate d20A1 at 50 ug/ml by RT-PCR analysis relative to wild type; assay type: functional
# Staphylococcus aureus [40] = assay: Downregulation of ribH gene expression in MBX-1090-resistant Staphylococcus aureus isolate d20A1 at 50 ug/ml by RT-PCR analysis relative to wild type; assay type: functional
# Staphylococcus aureus [41] = assay: Downregulation of ribA gene expression in MBX-1090-resistant Staphylococcus aureus isolate d20A1 at 50 ug/ml by RT-PCR analysis relative to wild type; assay type: functional
# Staphylococcus aureus [42] = assay: Downregulation of ribE gene expression in MBX-1090-resistant Staphylococcus aureus isolate d20A1 at 50 ug/ml by RT-PCR analysis relative to wild type; assay type: functional
# Staphylococcus aureus [43] = assay: Downregulation of ribD gene expression in MBX-1090-resistant Staphylococcus aureus isolate d20A1 at 50 ug/ml by RT-PCR analysis relative to wild type; assay type: functional
# Staphylococcus aureus [44] = assay: Upregulation of mepR gene expression in MBX-1090-resistant Staphylococcus aureus isolate d20A1 at 50 ug/ml by RT-PCR analysis relative to wild type; assay type: functional
SMILES,MIC (Staphylococcus aureus [6]) [µg/mL],MIC (Staphylococcus aureus [7]) [µg/mL],MIC (Staphylococcus aureus [8]) [µg/mL],MIC (Staphylococcus aureus [9]) [µg/mL],MIC (Staphylococcus aureus [10]) [µg/mL],MIC (Staphylococcus aureus [11]) [µg/mL],MIC (Staphylococcus aureus [12]) [µg/mL],MIC (Staphylococcus aureus [13]) [µg/mL],MIC (Staphylococcus aureus [14]) [µg/mL],MIC (Staphylococcus aureus [15]) [µg/mL],MIC (Staphylococcus aureus [16]) [µg/mL],MIC (Staphylococcus aureus [17]) [µg/mL],Selectivity ratio [18],MIC (Staphylococcus aureus [32]) [µg/mL],other results
C(=C\c1cc2ccc(C3=NCCN3)cc2[nH]1)/c1cc2ccc(C3=NCCN3)cc2[nH]1,1,0.5,4,1,1,1,1,8,1,1,1,4,8,8,pKa [1]: 9.6; MIC (Staphylococcus aureus [2]): 1 µg/mL; MIC (Staphylococcus aureus [3]): 1 µg/mL; MIC (Staphylococcus aureus [4]): 8 µg/mL; MIC (Staphylococcus aureus [5]): 1 µg/mL; Selectivity ratio [19]: 8; Selectivity ratio [20]: 8; Activity (Staphylococcus aureus [21]): inactive; Activity (Staphylococcus aureus [22]): inactive; fold change (FC) (Staphylococcus aureus [23]): 1.7; fold change (FC) (Staphylococcus aureus [24]): 2; fold change (FC) (Staphylococcus aureus [25]): 1; fold change (FC) (Staphylococcus aureus [26]): 15.3; fold change (FC) (Staphylococcus aureus [27]): 3.1; fold change (FC) (Staphylococcus aureus [28]): 1.9; fold change (FC) (Staphylococcus aureus [29]): 3; fold change (FC) (Staphylococcus aureus [30]): 2.6; fold change (FC) (Staphylococcus aureus [31]): 1.4
c1cc2cc(-c3ccc4cc(C5=NCCN5)[nH]c4c3)[nH]c2cc1C1=NCCN1,0.5,0.25,1,0.5,0.5,0.5,0.5,4,0.5,0.5,0.5,1,4,2,Selectivity ratio (Staphylococcus aureus [33]): 2; Activity (Staphylococcus aureus [34]): Active; Activity (Staphylococcus aureus [35]): Active
Cn1cc(NC(=O)c2cc(NC(=O)c3cc(NC=O)cn3C)cn2C)cc1C(=O)NCCC(=N)N [STALLIMYCIN],50,50,100,100,50,50,50,50,50,50,50,50,4,200,fold change (FC) (Staphylococcus aureus [36]): 72.6; fold change (FC) (Staphylococcus aureus [37]): 25.5; fold change (FC) (Staphylococcus aureus [38]): 14.2; fold change (FC) (Staphylococcus aureus [39]): 2; fold change (FC) (Staphylococcus aureus [40]): 2.7; fold change (FC) (Staphylococcus aureus [41]): 1.9; fold change (FC) (Staphylococcus aureus [42]): 1.5; fold change (FC) (Staphylococcus aureus [43]): 1.6; fold change (FC) (Staphylococcus aureus [44]): 39.2
